Measured values from ChEMBL document CHEMBL4665637, “Inhibition of diverse opportunistic viruses by structurally optimized retrograde trafficking inhibitors” (Bioorg Med Chem, 2019).
Activity calls are given as the source filed them. The rule behind the calls is not given here.

Experiments:
[1] = system: Human betaherpesvirus 5; assay: Antiviral activity against HCMV TB40/E infected in human NHDF cells assessed as reduction in infectious virus titer compound added 2 hpi and measured after 96 hpi by inverted microscopic analysis; conditions: Human betaherpesvirus 5, TB40/E
[2] = system: NHDF; assay: Inhibition of retrograde transport in NHDF cells assessed as displacement of STX5 from golgi apparatus at 10 uM by immunofluorescence analysis; type: functional, cell-based; conditions: Homo sapiens
Method in brief: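 HDFs exposed to 10 µM compound or DMSO vehicle, fixed in 2% paraformaldehyde for 15 min at room temperature. Blocked in PBS with 10% human serum, 0.5% Tween-20 and 5% glycine, permeabilized with 0.1% Triton X-100. Stained for STX5 and for the Golgi marker p115, DAPI mounting, imaged by confocal microscopy.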

[3] = system: NHDF; assay: Cytotoxicity in human NHDF cells assessed as cell viability at 10 uM incubated for 96 hrs by CellTiter-Glo Luminescent assay; type: cell-based
Method in brief: (§1)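 Cells in 96-well plates exposed to DMSO or compound at 100 nM or 10 µM for 96 h. Medium then replaced with fresh medium. XTT read as absorbance after 2 h at 37°C with activating reagent; CellTiter-Glo (ATP) read as luminescence. Average of three independent experiments.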

[4] = system: ARPE-19; assay: Cytotoxicity in human ARPE-19 cells assessed as cell viability at 100 nM incubated for 96 hrs by CellTiter-Glo Luminescent assay; type: cell-based; conditions: arpe-19, 96 h, 0.1 µM
Method in brief: as §1

[5] = system: NHDF; assay: Cytotoxicity in human NHDF cells assessed as cell viability at 100 nM incubated for 96 hrs by CellTiter-Glo Luminescent assay; type: cell-based; conditions: 0.1 µM
Method in brief: as §1

[6] = system: Human betaherpesvirus 5; assay: Antiviral activity against HCMV infected in human ARPE-19 cells at 7.5 uM measured after 3 days post infection; type: functional, cell-based
Method in brief: (§2)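 ARPE-19 cells infected with GFP-expressing HCMV and treated with compound at 7.5 µM. Images taken 3 and 6 days post infection, and area of infection calculated from GFP signal. Average of 3 distinct experiments.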

[7] = system: BALB/3T3 clone A31; assay: Antiviral activity against mouse polyomavirus A2 strain infected in BALB.3T3 clone A31 cells assessed as viral RNA at 100 nM to 10 uM measured after 24 hpi by RT-PCR analysis; type: functional, cell-based; conditions: Murine polyomavirus, dose microM 0.1-10
Method in brief: (§3)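 A31 cells in 10% FBS DMEM infected with MuPyV A2 at MOI 1 for 1.5 h at 37°C. Cells washed twice, then exposed to compound (100 nM, 1.0 µM or 10 µM) for 24 h. Total RNA extracted and 2 µg converted to cDNA. LT mRNA measured by qPCR, normalized to TBP and to untreated cells. Two independent experiments, n=4 per condition, mean ± SD, 2-way ANOVA.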

[8] = system: Vero; assay: Cytotoxicity in African green monkey VERO cells assessed as cell viability at 100 nM incubated for 96 hrs by CellTiter-Glo Luminescent assay; type: cell-based; conditions: chlorocebus sabaeus, 0.1 µM
Method in brief: as §1

[9] = system: Human betaherpesvirus 5; assay: Antiviral activity against HCMV TB40/E infected in human assessed as reduction in infectious virus titer at 10 uM compound added 2 hpi and measured after 96 hpi by inverted microscopic analysis
[10] = Cytotoxicity in mouse BALB/3T3 clone A31 cells assessed as cell viability at 100 nM incubated for 96 hrs by CellTiter-Glo Luminescent assay; type: cell-based; conditions: balb/3t3 clone a31, 96 h, 0.1 µM
Method in brief: as §1

[11] = system: ARPE-19; assay: Cytotoxicity in human ARPE-19 cells assessed as cell viability at 100 nM incubated for 96 hrs by XTT Assay; type: cell-based; conditions: arpe-19, 96 h, 0.1 µM
Method in brief: as §1

[12] = Cytotoxicity in mouse BALB/3T3 clone A31 cells assessed as cell viability at 100 nM incubated for 96 hrs by XTT Assay; type: cell-based; conditions: balb/3t3 clone a31, 96 h, 0.1 µM
Method in brief: as §1

[13] = system: Human betaherpesvirus 5; assay: Antiviral activity against HCMV infected in human ARPE-19 cells at 7.5 uM measured after 6 days post infection; type: functional, cell-based
Method in brief: as §2

[14] = system: Vero; assay: Cytotoxicity in African green monkey VERO cells assessed as cell viability at 10 uM incubated for 96 hrs by CellTiter-Glo Luminescent assay; type: cell-based; conditions: chlorocebus sabaeus, dose […]
Method in brief: as §1

[15] = system: ARPE-19; assay: Cytotoxicity in human ARPE-19 cells assessed as cell viability at 10 uM incubated for 96 hrs by CellTiter-Glo Luminescent assay; type: cell-based; conditions: arpe-19, 96 h
Method in brief: as §1

[16] = system: Vero; assay: Cytotoxicity in African green monkey VERO cells assessed as cell viability at 100 nM incubated for 96 hrs by XTT Assay; type: cell-based; conditions: chlorocebus sabaeus, 0.1 µM
Method in brief: as §1

[17] = system: NHDF; assay: Cytotoxicity in human NHDF cells assessed as cell viability at 100 nM incubated for 96 hrs by XTT Assay; type: cell-based; conditions: 0.1 µM
Method in brief: as §1

[18] = Cytotoxicity in mouse BALB/3T3 clone A31 cells assessed as cell viability at 10 uM incubated for 96 hrs by CellTiter-Glo Luminescent assay; type: cell-based; conditions: balb/3t3 clone a31, 96 h
Method in brief: as §1

[19] = system: Vero; assay: Cytotoxicity in African green monkey VERO cells assessed as cell viability at 10 uM incubated for 96 hrs by XTT Assay; type: cell-based; conditions: chlorocebus sabaeus
Method in brief: as §1

[20] = system: ARPE-19; assay: Cytotoxicity in human ARPE-19 cells assessed as cell viability at 10 uM incubated for 96 hrs by XTT Assay; type: cell-based; conditions: arpe-19, 96 h
Method in brief: as §1

[21] = system: BALB/3T3 clone A31; assay: Antiviral activity against mouse polyomavirus A2 strain infected in BALB.3T3 clone A31 cells assessed as viral RNA at 1 to 10 uM measured after 24 hpi by RT-PCR analysis; type: functional, cell-based; conditions: Murine polyomavirus
Method in brief: as §3

[22] = Cytotoxicity in mouse BALB/3T3 clone A31 cells assessed as cell viability at 10 uM incubated for 96 hrs by XTT Assay; type: cell-based; conditions: balb/3t3 clone a31, 96 h
Method in brief: as §1

[23] = system: BALB/3T3 clone A31; assay: Antiviral activity against mouse polyomavirus A2 strain infected in BALB.3T3 clone A31 cells assessed as viral RNA at 100 nM measured after 24 hpi by RT-PCR analysis; type: functional, cell-based; conditions: Murine polyomavirus
Method in brief: as §3

[24] = system: NHDF; assay: Cytotoxicity in human NHDF cells assessed as cell viability at 10 uM incubated for 96 hrs by XTT Assay; type: cell-based
Method in brief: as §1

| SMILES | IC50 [1] | STX5 displacement from Golgi (active/inactive call) [2] | Activity [3] | Activity [4] | Activity [5] | Activity [6] | Activity [8] | Activity [9] | Activity [10] | Activity [11] | Activity [12] | Activity [13] | Activity [14] | Activity [15] | Activity [16] | Activity [17] | Activity [18] | Activity [19] | Activity [20] | Activity [22] | further results |
| --- | --- | --- | --- | --- | --- | --- | --- | --- | --- | --- | --- | --- | --- | --- | --- | --- | --- | --- | --- | --- | --- |
| Cc1nc(-c2ccc(C3N(C)c4ccccc4C(=O)N3c3ccccc3)s2)cs1 (stereo not drawn) | 386 nM | – | – | – | – | – | – | – | – | – | – | – | – | – | – | – | – | – | – | – | – |
| Cc1nc(-c2ccc(C3N(C)c4ccc(C#N)cc4C(=O)N3c3ccccc3)s2)cs1 (stereo not drawn) | 34.1 nM | Active | Toxic | Non-Toxic | Non-Toxic | Active | Non-Toxic | Active | Non-Toxic | Non-Toxic | Non-Toxic | Active | Toxic | Toxic | Non-Toxic | Non-Toxic | Toxic | – | – | – | Activity [7]: Active |
| Cc1nc(-c2ccc(C3N(C)c4ccc(F)cc4C(=O)N3c3ccccc3)s2)cs1 (stereo not drawn) | 25 nM | – | – | – | – | – | – | – | – | – | – | – | – | – | – | – | – | – | – | – | – |
| Cc1nc(-c2ccc(C3Nc4ccc([N+](=O)[O-])cc4C(=O)N3c3ccccc3)s2)cs1 (stereo not drawn) | 90.5 nM | Active | Toxic | Non-Toxic | Non-Toxic | Active | Non-Toxic | Active | Non-Toxic | Non-Toxic | Non-Toxic | Active | Toxic | Toxic | Non-Toxic | Non-Toxic | Toxic | Toxic | Toxic | Toxic | Activity [21]: Active; Activity [23]: inactive; Activity [24]: Toxic |
| Cc1nc(-c2ccc(C3N(C)c4ccc([N+](=O)[O-])cc4C(=O)N3c3ccccc3)s2)cs1 (stereo not drawn) | 21.3 nM | Active | Toxic | Non-Toxic | Non-Toxic | Active | Non-Toxic | Active | Non-Toxic | Non-Toxic | Non-Toxic | Active | Toxic | Toxic | Non-Toxic | Non-Toxic | Toxic | Toxic | Toxic | Toxic | Activity [7]: Active; Activity [24]: Toxic |
| Cc1nc(-c2ccc(C3Nc4ccc(C#N)cc4C(=O)N3c3ccccc3)s2)cs1 (stereo not drawn) | 96.3 nM | Active | Toxic | Non-Toxic | Non-Toxic | Active | Non-Toxic | Active | Non-Toxic | Non-Toxic | Non-Toxic | Active | Toxic | Toxic | Non-Toxic | Non-Toxic | Toxic | Toxic | Toxic | Toxic | Activity [21]: Active; Activity [23]: inactive; Activity [24]: Toxic |
